Assay [1] can be described thus: inhibitors of TNFa-induced NFkB p65 translocation, primary screen, imaging, HUVEC, MLSMR starter and 10KST1 sets (AID 438;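 active = inhibition above 20% together with a positive visual image hit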;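 note: compound added about 3h40 before a 20 min TNFalpha stimulation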;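 for inhibition: signal is the nuclear over cytoplasmic p65 intensity ratio per well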). As to conditions: HUVEC TNFa-induced p65 nuclear translocation; cell count: measured here: nuclei count (cytotoxicity indicator), at 2.08 µM; inhibition: at 2 µM, stronger effect = higher value, 0% TNFa-plus-vehicle, 100% no-TNFa wells.
Assay [2] can be described thus: inhibitors of E-selectin induction by TNFa, primary screen, imaging, HUVEC, immunofluorescence, MLSMR starter and 10KST1 sets (AID 487;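 active = visually confirmed hit in the image check and inhibition above 20%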;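 for inhibition: signal is fraction of cell area covered by stained E-selectin grains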;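 for nuclei count: 100% = median nuclei count of all wells on the same plate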). The following applies: HUVEC TNFalpha-induced E-selectin immunofluorescence imaging, at 2 µM; inhibition: stronger effect = higher value; nuclei count: measured here: cell number, toxicity.
Assay [3] in a line: DUSP6 inhibitors restoring Erk phosphorylation by chemical complementation, primary imaging in DUSP6-transfected HeLa (AID 609;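 active = compounds giving at least 50% inhibition in the cell-based MKP-3 phosphatase rescue imaging test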;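 for inhibition: phospho-Erk level distribution per well compared with pooled transfected vehicle control wells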). As to conditions: HeLa MKP-3 transfected, phospho-Erk imaging KS statistic, at 10 µM, cells stimulated with TPA for 15 min.
The target in assay [4] is Dual specificity protein phosphatase 6 (Homo sapiens) (UniProt Q16828). The description is as above. As to conditions: HeLa MKP-3 transfected, phospho-Erk imaging KS statistic; at 10 µM; stronger effect = higher value; cells stimulated with TPA for 15 min.
Sequence of Dual specificity protein phosphatase 6 (Homo sapiens) (Q16828 whole entry, looked up): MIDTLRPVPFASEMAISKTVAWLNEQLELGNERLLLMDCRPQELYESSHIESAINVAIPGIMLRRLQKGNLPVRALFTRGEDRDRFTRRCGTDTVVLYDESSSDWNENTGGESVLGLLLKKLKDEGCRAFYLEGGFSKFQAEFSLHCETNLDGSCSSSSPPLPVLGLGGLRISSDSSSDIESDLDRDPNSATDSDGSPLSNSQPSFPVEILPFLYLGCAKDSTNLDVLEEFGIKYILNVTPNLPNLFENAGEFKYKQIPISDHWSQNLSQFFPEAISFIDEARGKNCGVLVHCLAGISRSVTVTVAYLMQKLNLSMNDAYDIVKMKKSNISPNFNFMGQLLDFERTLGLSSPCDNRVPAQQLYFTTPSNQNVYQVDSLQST
In assay [5] the target is Voltage-gated potassium channel subunit beta-2 (Rattus norvegicus) (UniProt P62483). In words: KvBeta enzyme negative modulators, primary screen, biochemical, NADPH fluorescence (AID 622;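 active = fluorescence slope higher than the sample average by over 3 SD, cut at about -0.22 in these data, passing the limit was not always enough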;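 note: slope of raw intensity against log time taken from 70 to 1610 s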). The following applies: recombinant KvBeta, 4-cyanobenzaldehyde reduction, at 10 µM, stronger effect = higher value.
Sequence of Voltage-gated potassium channel subunit beta-2 (Rattus norvegicus) (P62483 whole entry, looked up): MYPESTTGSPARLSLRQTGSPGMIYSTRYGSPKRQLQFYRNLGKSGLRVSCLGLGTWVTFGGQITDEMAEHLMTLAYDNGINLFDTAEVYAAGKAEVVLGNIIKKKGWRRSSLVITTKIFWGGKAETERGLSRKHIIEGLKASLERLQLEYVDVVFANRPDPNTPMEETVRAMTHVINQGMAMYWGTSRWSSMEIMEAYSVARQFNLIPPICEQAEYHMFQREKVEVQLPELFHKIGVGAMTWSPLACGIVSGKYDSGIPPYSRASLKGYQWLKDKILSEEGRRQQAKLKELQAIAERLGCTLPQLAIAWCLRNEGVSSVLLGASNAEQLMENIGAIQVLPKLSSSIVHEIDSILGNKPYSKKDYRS
Assay [6] shares this target. The experiment in a line: KvBeta positive modulators, primary screen, biochemical, NADPH fluorescence (AID 623;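 active = NADPH fluorescence slope more negative than the mean of all samples by about 3 SD, 99.7% confidence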;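 note: fluorescence intensity change per second fitted from 20 to 320 s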). The following applies: Recombinant KvBeta, NADPH fluorescence decrease slope, 10 min; at 10 µM; stronger effect = lower value.
For assay [7], the target named is Alpha-2C adrenergic receptor (Homo sapiens) (UniProt P18825). In words: modulators of alpha2C/GIRK thallium flux, primary screen, cell-based, HEK293 alpha2C/GIRK1/2 (AID 624;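 active = fluorescence slope after compound addition differing from the mean of all screened samples at 99.7% confidence, in either direction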;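 note: slope of fluorescence ratio to pre-addition baseline per second over 15 to 24 s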). As to conditions: thallium flux BTC fluorescence, at 10 µM, actives lie on both sides.
Sequence of Alpha-2C adrenergic receptor (Homo sapiens) (P18825 whole entry, looked up): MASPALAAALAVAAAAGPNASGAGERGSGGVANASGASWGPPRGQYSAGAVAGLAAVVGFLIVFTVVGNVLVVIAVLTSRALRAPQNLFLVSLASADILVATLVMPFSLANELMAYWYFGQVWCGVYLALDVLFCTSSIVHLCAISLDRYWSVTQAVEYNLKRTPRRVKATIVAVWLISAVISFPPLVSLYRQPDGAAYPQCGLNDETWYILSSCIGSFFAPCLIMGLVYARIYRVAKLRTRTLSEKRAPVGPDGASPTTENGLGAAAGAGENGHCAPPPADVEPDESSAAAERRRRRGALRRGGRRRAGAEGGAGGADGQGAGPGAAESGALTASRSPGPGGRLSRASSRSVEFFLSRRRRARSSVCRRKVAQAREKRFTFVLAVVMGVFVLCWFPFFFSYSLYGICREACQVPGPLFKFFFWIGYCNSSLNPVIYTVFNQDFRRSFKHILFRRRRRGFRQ
Assay [8] in a line: inhibitors of larval lipid processing in zebrafish, primary screen, whole organism, PED6 fluorescence, gall bladder and intestine (AID 686).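 Note: larvae 5 to 7 days old with five fish per well; signal comes from phospholipase A2 cleavage of quenched PED6 carried via bile.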 The following applies: Zebrafish larvae PED6 lipid processing, fluorescence scoring; screened at 20 µM (by protocol). The essentials: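 Doses: 20 µM single dose. Test system: live zebrafish larvae aged 5-7 days, whole organism. Quantity: five larvae per well. Measured by: By-eye fluorescence microscopy. Reagent: ingested quenched lipid PED6 at 100 nM. Read-out: visual per-well fluorescence inhibition score. Times: overnight exposure of larvae to compound plus PED6.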

Assay [9] is described as follows: inhibitors of Chlamydomonas gravitaxis, primary screen, whole organism, Chlamydomonas reinhardtii, WT vs cilia-less mutant, absorbance, 96-well (AID 463189;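 active = inhibition at or above 50% relative to wild type and mutant plate controls; inactive = inhibition below 50%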;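 note: 0% = wild type cc124 cells in DMSO and 100% = ciliumless bld1 mutant cells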). As to conditions: OD600 absorbance, 2 days, at 10 µM, stronger effect = higher value.
The mark [10] stands for this setting: measured here: cell density z-score.
Setting [11] is: measured here: nuclear c-Myc green intensity z-score.
The mark [12] stands for this setting: measured here: nuclear pErk red intensity z-score, stronger effect = higher value.

Activity calls are given as the source filed them.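 Rule for the calls, unless noted: active = a full or partial loss of lipid-probe fluorescence in the fish gall bladder, intestine or both, judged by eye; inactive = no fluorescence loss, or compound toxic to the fish.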

With `CN(C)CCCOC(=O)C1c2ccccc2Oc2ccccc21`, the cell count in assay [1] stood at 542. In addition, the inhibition in assay [1] is 1.3% (inactive); in assay [2] it was 31.3% (inactive); in assay [4], -8.76% (inactive); in assay [9], 8% (inactive). The compound further came in with a nuclei count in assay [2] of 169%. Moreover, the z-score was -1.43 in assay [3] (setting [10]), -0.729 in assay [3] (setting [11]) and 0.0446 in assay [3] (setting [12]). For the same compound, in assay [5], the fluorescence slope was -0.329 (inactive). In addition, the NADPH fluorescence slope in [6] is -1.7e-05 (inactive). Also, the slope in assay [7] was 0.00512 (inactive). Moreover, the call in [8] was inactive.
Take `COc1cccc(-c2nnc3sc(-c4cccs4)nn23)c1`: the cell count in assay [1] came to 595. The inhibition in assay [1] was -9.3% (inactive); in assay [2] it was -23% (inactive); in assay [4], -11.5% (inactive); in [9], 67.3% (active). Moreover, the nuclei count in assay [2] was determined as 158%. The z-score in [3] (setting [10]) was -0.757; in assay [3] (setting [11]), 0.596; in assay [3] (setting [12]), -0.177. The fluorescence slope in [5] is -0.406 (inactive). For the same compound, the NADPH fluorescence slope in [6] was -0.000146 (inactive). The slope in assay [7] was 0.00547 (inactive). Moreover, the compound was classed as inactive in [8].
As to `COC(=O)CCc1c(C)[nH]c(C(=O)OCc2ccccc2)c1C`, in assay [1], the cell count worked out at 596. Also, the inhibition was -4.1% (inactive) in [1], -34% (inactive) in assay [2], -5.89% (inactive) in assay [4] and -0.974% (inactive) in assay [9]. Besides, in assay [2], the nuclei count is 179%. In addition, the z-score is -1.2 in assay [3] (setting [10]), -0.0699 in assay [3] (setting [11]) and 0.772 in assay [3] (setting [12]). The fluorescence slope in assay [5] is -0.487 (inactive). Besides, the NADPH fluorescence slope in assay [6] is -0.00013 (inactive). In addition, in [7], the slope was 0.00445 (inactive). Moreover, the compound was called inactive in assay [8].
Take `CSc1nc(Oc2ccc(=O)[nH]n2)nc(N(C)C)n1`: the cell count in [1] was 619. In addition, the inhibition is -0.7% (inactive) in assay [1], -20.1% (inactive) in [2], -2.69% (inactive) in assay [4] and 9.17% (inactive) in [9]. Moreover, the nuclei count in assay [2] is 148%. The z-score is -0.384 in assay [3] (setting [10]), -0.165 in assay [3] (setting [11]) and 1.66 in assay [3] (setting [12]). The fluorescence slope in assay [5] was -0.314 (inactive). For the same compound, the NADPH fluorescence slope in [6] was 2.2e-06 (inactive). Further, the slope in assay [7] is 0.00466 (inactive). The outcome in assay [8] was inactive.
In the case of `COC(=O)c1ccc(CSc2ncnc3c2sc2nc(N4CCOCC4)c4c(c23)CCCC4)o1`, the cell count in assay [1] came out at 565. Further, the inhibition is -11.6% (inactive) in [1], 7.4% (inactive) in assay [2], 1.48% (inactive) in assay [4] and -7.35% (inactive) in assay [9]. Further, in assay [2], the nuclei count was found to be 164%. Moreover, the values for the z-score in assay [3] (setting [10]), in [3] (setting [11]) and in assay [3] (setting [12]) were 0.509, -1.97 and -0.0919, respectively. The fluorescence slope in [5] is -0.237 (inactive). In addition, the NADPH fluorescence slope in assay [6] is -1e-05 (inactive). The slope in assay [7] was 0.00899 (inactive). Further, the outcome in assay [8] was inactive.
With `Cc1csc2nc(CSc3nc4ccccc4o3)cn12`, the cell count in assay [1] turned out to be 402. The inhibition was -8.4% (inactive) in [1], -53.8% (inactive) in assay [2], 3.56% (inactive) in assay [4] and 5.29% (inactive) in assay [9]. In [2], the nuclei count turned out to be 108%. Moreover, the z-score in assay [3] (setting [10]) was 0.0403; in assay [3] (setting [11]), 1.14; in assay [3] (setting [12]), -0.0493. The fluorescence slope in assay [5] is -0.545 (inactive). For the same compound, the NADPH fluorescence slope in assay [6] was -5.7e-05 (inactive). The slope in assay [7] is 0.00434 (inactive). For the same compound, in [8], the result was inactive.
With `COc1ccc2c(c1)nc(N)n2Cc1ccccc1`, the cell count in assay [1] amounted to 570. Besides, the inhibition in assay [1] was -4.4% (inactive); in assay [2], 15% (inactive); in assay [4] it was 15.8% (inactive); in assay [9], 12.8% (inactive). The compound also had a nuclei count in assay [2] of 168%. In addition, the z-score in assay [3] (setting [10]) was 2.35; in [3] (setting [11]), -1.31; in assay [3] (setting [12]), 1.13. Besides, the fluorescence slope in assay [5] is -0.388 (inactive). Further, the NADPH fluorescence slope in assay [6] was -2.5e-05 (inactive). For the same compound, in [7], the slope is 0.004 (inactive). Moreover, in [8], the compound was classed as inactive.
In the case of `CC(C)CC(=O)Nc1ncnc2c1C(=O)CC(C)(C)C2`, the cell count in [1] was 635. Moreover, the inhibition in assay [1] was -9.9% (inactive); in assay [2], 35.4% (inactive); in assay [4], 1.12% (inactive); in assay [9], -3.52% (inactive). Besides, in [2], the nuclei count worked out at 167%. Moreover, the z-score in [3] (setting [10]) was 0.463; in [3] (setting [11]), -0.408; in assay [3] (setting [12]), 0.517. The fluorescence slope in assay [5] is -0.413 (inactive). In addition, the NADPH fluorescence slope in assay [6] was -5.4e-05 (inactive). The slope in assay [7] was 0.00518 (inactive). Moreover, the call in [8] was inactive.
As for `COc1ccc(OCC(=O)N2CCN(C(=O)c3cccc4ccccc34)CC2)cc1`, in assay [1], the cell count came out at 413. Further, the inhibition was -2.6% (inactive) in [1], -293% (inactive) in assay [2], 3.66% (inactive) in assay [4] and 0.794% (inactive) in [9]. Also, the nuclei count in assay [2] worked out at 133%. For the same compound, the figures for the z-score in assay [3] (setting [10]), in assay [3] (setting [11]) and in [3] (setting [12]) were -0.479, 0.976 and -0.768, respectively. Moreover, in [5], the fluorescence slope is -0.448 (inactive). In addition, the NADPH fluorescence slope in [6] was -1.4e-05 (inactive). Also, the slope in [7] was 0.00599 (inactive). Moreover, the result in assay [8] was inactive.
In the case of `CC(C(=O)N1CCCCC1)N1C(=O)c2ccccc2C1=O` (stereo unspecified), the cell count in assay [1] was found to be 352. Moreover, the inhibition was -17.2% (inactive) in assay [1], -54% (inactive) in assay [2], 17.5% (inactive) in assay [4] and 10.7% (inactive) in assay [9]. Further, the nuclei count in assay [2] was found to be 122%. Besides, the results for the z-score in assay [3] (setting [10]), in [3] (setting [11]) and in assay [3] (setting [12]) were 2.3, -0.711 and -0.781, respectively. Moreover, the fluorescence slope in [5] was -0.452 (inactive). Besides, the NADPH fluorescence slope in assay [6] is -0.000116 (inactive). The slope in assay [7] was 0.00537 (inactive). Moreover, the result in [8] was inactive.
In the case of `COCCNc1oc(-c2ccc(Cl)cc2)nc1C#N`, the cell count in [1] is 465. The inhibition was -6.3% (inactive) in assay [1], -25.2% (inactive) in assay [2], 2.46% (inactive) in [4] and 10.6% (inactive) in assay [9]. The same compound registered a nuclei count in assay [2] of 161%. Further, the z-score was 1.04 in [3] (setting [10]), -0.285 in assay [3] (setting [11]) and -0.188 in assay [3] (setting [12]). Further, the fluorescence slope in assay [5] was -0.17 (inactive). For the same compound, the NADPH fluorescence slope in assay [6] is 9.3e-06 (inactive). The slope in [7] was 0.00534 (inactive). In addition, the outcome in assay [8] was inactive.
For `Oc1ccc(C=Nc2ccc3ncccc3c2)c(O)c1`, the cell count in assay [1] amounted to 490. Also, the inhibition in assay [1] was -5.8% (inactive); in [2], -113% (inactive); in [4], 3.66% (inactive); in [9] it was -13.6% (inactive). This compound yielded a nuclei count in assay [2] of 117%. In addition, the values for the z-score in assay [3] (setting [10]), in assay [3] (setting [11]) and in assay [3] (setting [12]) were 1.18, -0.733 and -0.981, respectively. Moreover, in assay [5], the fluorescence slope is -0.477 (inactive). In [6], the NADPH fluorescence slope was -3.5e-05 (inactive). Also, the slope in assay [7] is 0.00388 (inactive). Further, the outcome in [8] was inactive.

As usually defined, the inhibition is the change of the read-out against control, counted positive when it falls.

These data come from PubChem BioAssay.
